Shown are actives, neighbours in structure and some others; about 4% of the full set was active somewhere.
ERb coact inh = inhibitors of ERβ-SRC1 coactivator interaction, primary screen, biochemical, TR-FRET, ERβ LBD, SRC-1 peptide; Estrogen receptor beta (Homo sapiens), Q92731; TR-FRET ER-beta LBD / SRC1-Cy5 peptide binding; receptor agonist-loaded with 1 µM estradiol; inhibition, % at 25.6 µM; 86,000 compounds, 1.3% hits;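 active means compounds whose percent inhibition of the receptor-coactivator binding signal exceeds about 50% in the single-dose screen, limit read from the data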
HIV Rev-RRE inh = HIV-1 Rev-RRE binding inhibitors, primary screen, biochemical, FRET, protein-RNA interaction. 97,000 compounds, 0.79% hits. inhibition, % at 8 µM. Rev peptide-RRE RNA binding. AID 704, 2007. P05866;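 active means inhibition above the screen-wide mean plus 3 SD, cut at about 35% in these data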
Target sequence (P05866 whole entry, looked up): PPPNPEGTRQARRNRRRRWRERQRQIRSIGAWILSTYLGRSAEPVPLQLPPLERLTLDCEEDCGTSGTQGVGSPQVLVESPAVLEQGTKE
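Probe or stimulus: fluorescein-Rev peptide as binding partner; assay system: Cy5-tagged RRE RNA duplex with fluorescein-tagged Rev peptide; timing: 5 min compound–RNA preincubation, then 15 min with peptide, 25 °C; medium: HEPES pH 7.5 buffer with KCl, MgCl2, NaCl and EDTA; signal: fluorescein-to-Cy5 FRET, 480 nm excitation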
FAK inh = FAK kinase inhibitors, primary screen, biochemical | biochemical FAK kinase activity assay | inhibition, %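 (tested at 7 µM)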 | Focal adhesion kinase 1 (Homo sapiens), Q05397 | 97,000 compounds, 0.84% hits; in the data active means inhibition above about 19%
ERa coact pot = enhancers of ERα–SRC-1 coactivator binding, primary screen, biochemical, TR-FRET, ERα LBD, low estradiol | TR-FRET ERalpha-LBD/SRC-Cy5 coactivator binding, 2 h; 100 = basal binding, no effect | AID 639, 2007 | 86,000 compounds, 1.3% hits | Estrogen receptor (Homo sapiens), P03372 | coactivator binding (% of control), % at 25.6 µM; in the data active means activity above about 200%;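 further: binding measured in presence of low estradiol as agonist stimulus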
ERa SRC1 inh = ERα–SRC-1 coactivator interaction inhibitors, primary screen, biochemical, TR-FRET, ERα LBD, estradiol-bound; Estrogen receptor (Homo sapiens), P03372; TR-FRET ER-alpha LBD / SRC-1 peptide; inhibition, % at 25.6 µM; 86,000 compounds, 1.7% hits; AID 629, 2007; in the data active means inhibition above about 50%
Smad3 FoxH1 inh = Smad3/FoxH1 peptide binding inhibitors, primary screen, biochemical, TR-FRET | AID 630, 2007 | inhibition, % at 25 µM | Mothers against decapentaplegic homolog 3 (Homo sapiens), P84022 | 88,000 compounds, 0.29% hits | TR-FRET Smad3/Dy647-FoxH1 peptide binding, europium anti-His;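 active means compounds that reduce the energy-transfer binding signal between the protein and its labelled peptide by more than half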
Target sequence (P84022 whole entry, looked up): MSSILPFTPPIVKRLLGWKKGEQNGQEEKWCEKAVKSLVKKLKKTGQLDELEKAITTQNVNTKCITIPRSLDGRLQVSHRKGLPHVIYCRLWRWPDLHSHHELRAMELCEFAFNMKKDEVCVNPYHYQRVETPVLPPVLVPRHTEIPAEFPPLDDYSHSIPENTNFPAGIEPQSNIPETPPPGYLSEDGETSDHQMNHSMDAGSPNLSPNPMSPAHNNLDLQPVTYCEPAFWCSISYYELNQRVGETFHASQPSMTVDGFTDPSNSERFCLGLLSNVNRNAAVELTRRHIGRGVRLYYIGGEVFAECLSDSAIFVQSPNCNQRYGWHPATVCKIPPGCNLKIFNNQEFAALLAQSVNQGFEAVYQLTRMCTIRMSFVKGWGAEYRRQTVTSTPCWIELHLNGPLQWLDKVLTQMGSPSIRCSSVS
A number is an active result; 0 = inactive; - = no result shown; [ ] = remark or other dose.

SMILES	ERb coact inh	HIV Rev-RRE inh	FAK inh	ERa coact pot	ERa SRC1 inh	Smad3 FoxH1 inh
CC(=O)Nc1sc2c(c1CN1CCN(C)CC1)CCCC2	0	0	0	0	0	0
Cc1ccc(NS(=O)(=O)c2ccc3c(c2)oc(=O)n3C)cc1F	0	0	0	221.2	0	0
CCC(C)C(NC(=O)c1ccccc1NC(=O)c1ccco1)C(=O)NC1CCCCC1 (stereo not given)	0	-	-	0	56.3[fluorescence artefact?]	0
CCOC(=O)Cc1csc(NC(=O)CCCCCN2C(=O)c3cccc4cccc(c34)C2=O)n1	58[fluorescence artefact?]	0	0	0	69[fluorescence artefact?]	0
CCOC(=O)CN1CC23C=CC(O2)C(C(=O)Nc2ccc(OC)cc2OC)C3C1=O (stereo not given)	0	0	0	0	0	0
CCn1c2ccccc2c2nnc(SCC(=O)Nc3cc(C)on3)nc21	0	0	0	0	0	0
Cc1ccc(OC(=O)c2cccc(C(=O)Oc3ccc(C)cc3)n2)cc1	0	0	0	0	0	0
COc1ccc(NC(=O)Cn2nnc(-c3ccccc3F)n2)cc1	0	0	0	0	0	0
Cc1cc(C)c2nc(C(F)(F)F)nc(NCCCN3CCOCC3)c2c1	0	0	0	0	0	0
CSc1ncc2c(n1)-c1cc(C)ccc1SC2	0	0	0	0	97.5	0
COC(=O)c1ccc(/C=C(\C#N)c2nc3ccccc3s2)cc1	0	0	0	0	0	0
CC(C)c1ccc(/C=C2\CC/C(=C\C=N\N(C)C)C2=O)cc1	0	45.7	0	0	0	0
CCC(C)NC(=O)C1CCCN(C(=O)Nc2ccc(F)cc2)C1 (stereo not given)	0	-	-	294.6	0	0
COc1cc(C)ccc1S(=O)(=O)N1CCN(C23CC4CC(CC(C4)C2)C3)CC1	0	0	0	0	0	0
C[N+]1(C)CCc2cc(O)c(O)cc2[C@H]1Cc1ccc(O)c(O)c1	-	-	-	-	-	0
COc1ccc(C(=O)Nc2ccccc2C(=O)N(Cc2ccco2)C(C(N)=O)C(C)C)cc1 (stereo not given)	0	0	0	0	57.2[fluorescence artefact?]	0
COc1ccccc1OCC(=O)Nc1nc(-c2ccc(S(=O)(=O)N3CCOCC3)cc2)cs1	0	0	0	216.9[fluorescence artefact?]	0	0
C=CCNC(=O)C(C(=O)OCC)C1CCCCC1 (stereo not given)	0	0	0	0	0	0
CCCCN1C(=O)/C(=C/C=C2\N(C)c3ccccc3C2(C)C)SC1=S	-	140[fluorescence artefact?]	0	-	-	-
Cc1ccc(-c2c3c(=O)n(C)c(=O)n(C)c3c3nnc4ccccc4n23)cc1	0	0	0	0	0	0
O=C(O)CCC(=O)C(=O)O	-	-	-	-	-	0
CCOC(=O)N1CCN(/C=C(\C#N)c2nc3ccccc3s2)CC1	0	53	0	0	0	0
COc1ccc(C2(CNC(=O)/C=C\c3ccco3)CCCC2)cc1OC	-	0	0	-	-	-
CN(C)Cc1cc(C(C)(C)C)cc(CNC2CCCCC2)c1O	-	-	-	-	-	0
Cc1ccc(-n2c(SCC(=O)N3CCCC3)nc3c(c2=O)SCC3)cc1	0	-	-	0	0	0
SMILES	ERb coact inh	HIV Rev-RRE inh	FAK inh	ERa coact pot	ERa SRC1 inh	Smad3 FoxH1 inh
CC(=O)Oc1ccc(C(=O)Nc2ccc3c(c2)C(=O)N(CCC(=O)O)C3=O)cc1	0	0	0	708.7[fluorescence artefact?]	0	0
CN(C)c1ccc(/C=C/C(=O)c2cccc(Br)c2)cc1	-	131[fluorescence artefact?]	0	-	-	-
Cc1ccc(C)n1-c1ccc(C(=O)O)cc1	0	0	0	0	54.1[fluorescence artefact?]	0
O=C(O)/C=C/C(=O)Nc1ccc2c(c1)C(=O)c1cc(F)ccc1-2	-	-	-	-	-	0
CCN(CC(=O)O)C(=O)c1cccnc1	-	-	-	-	-	0
O=c1oc2cc(N=Cc3ccc4c(c3)OCO4)ccc2c2ccccc12	-	-	-	-	-	0
O=c1[nH]c2cc(Br)cnc2nc1/C=C(\O)c1ccc(F)cc1	-	60	0	-	-	-
O=[N+]([O-])c1cc(C(F)(F)F)ccc1NCCNC(=S)Nc1ccc(Cl)cc1	-	0	0	-	-	-
COc1ccc(CSc2nnc(Cc3sc(-c4ccccc4)nc3-c3ccccc3)o2)cc1	0	0	0	438[fluorescence artefact?]	0	0
O=C(NCCCN1CCc2ccccc2C1)Nc1ccc(Cl)cc1	0	0	0	0	0	0
COC(=O)c1cc(NC(=O)Cn2c(=O)cnc3ccccc32)cc(C(=O)OC)c1	0	0	0	0	55	0
Cc1cc(Cl)ccc1Oc1nccc(N(C)C)c1C#N	-	0	0	-	-	-
Cc1nn(Cc2ccccc2)c(=O)n1N(C)c1ncc(C(F)(F)F)cc1Cl	0	0	0	0	0	0
Cn1nc(CC(=O)Nc2ncc(Br)s2)c2ccccc2c1=O	50.2	0	0	0	0	0
CCOc1ccc2c3c(c(=O)oc2c1OCC)CCCC3	0	0	0	0	84[fluorescence artefact?]	0
COc1cc(Cl)cc2c1Sc1ccccc1/C2=C/CCN(C)C	0	0	0	0	0	0
O=C(O)CCCCn1cnc2c(=S)nc[nH]c21	-	-	-	-	-	52
O=C(CCC1N=C2c3ccccc3N=C(SCc3cccc(Cl)c3)N2C1=O)NCc1ccco1 (stereo not given)	0	0	0	257[fluorescence artefact?]	0	0
CCOC(=O)C1=C(c2ccccc2)O/C(=C(/C#N)C(F)(F)F)S1	0	0	0	0	0	0
CC1Cc2ccccc2N1C(=O)CSc1nnc(NC(=O)Cc2cccs2)s1 (stereo not given)	0	0	0	0	62	0
Cc1cc(C)c(C#N)c(OCC(=O)c2ccccc2)n1	0	0	0	0	0	0
O=C(NCc1ccco1)c1ccc(S(=O)(=O)N2CCOCC2)cc1	56[fluorescence artefact?]	0	0	0	70[fluorescence artefact?]	0
Cc1cc(Cl)cc(Br)c1OCCCN1C(=O)NC(C)(C)C1=O	0	0	0	0	0	0

High-throughput results deposited in PubChem BioAssay by several laboratories.
